ChEMBL document CHEMBL5252516, “Linker Modification Strategies To Control the Prostate-Specific Membrane Antigen (PSMA)-Targeting and Pharmacokinetic Properties of DOTA-Conjugated PSMA Inhibitors” (J Med Chem, 2016)

Tests used:
[1] = Drug uptake in iv dosed BALB/c athymic nude mouse tumor xenografted with human LNCaP cells treated with 68Ga-labeled compound measured upto 120 mins by microPET imaging analysis; format: ADME, organism-based; conditions: in vivo, 2 h
How it was run: (§1)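 Male BALB/c nu/nu mice, 6–8 weeks old, with subcutaneous LNCaP xenografts (6 × 10^6 cells in 50% Matrigel, right trunk) of about 1 cm. Tail-vein injection of 68Ga-labelled compound (~30 MBq, 0.5 nmol) under sevoflurane. Dynamic µPET: 60 min emission scan, then 100–120 min scan. SUVmean for tumor, muscle and kidney at 1 h; tumor/muscle ratio. One animal per compound.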

[2] = Retention time of the compound by HPLC; format: physicochemical
[3] = Drug uptake in iv dosed BALB/c athymic nude mouse muscle xenografted with human LNCaP cells treated with 68Ga-labeled compound measured after 1 hr by microPET imaging analysis; format: ADME, organism-based; conditions: in vivo; how it was run: as §1
[4] = molecular target: T1, Glutamate carboxypeptidase 2 (Homo sapiens, UniProt Q04609); assay: Inhibition of PSMA in human LNCaP cells assessed as specific internalization per 10^6 cells using 177Lu-labeled compound after 45 mins by gamma counting analysis; format: cell-based
How it was run: (§2)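 LNCaP cells (10^5/well) seeded on poly-L-lysine 24 h before. Incubated 45 min at 37 °C with 32 nM 177Lu-labelled compound (25 GBq/µmol) in Opti-MEM, with or without 500 µM 2-PMPA as blocker. Four ice-cold PBS washes, surface fraction stripped with 50 mM glycine pH 2.8, internalized fraction released by 0.3 M NaOH lysis. Both fractions gamma-counted, specific values given as %IA/10^6 cells. Triplicate.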
Target sequence in this assay (Q04609 whole entry, looked up): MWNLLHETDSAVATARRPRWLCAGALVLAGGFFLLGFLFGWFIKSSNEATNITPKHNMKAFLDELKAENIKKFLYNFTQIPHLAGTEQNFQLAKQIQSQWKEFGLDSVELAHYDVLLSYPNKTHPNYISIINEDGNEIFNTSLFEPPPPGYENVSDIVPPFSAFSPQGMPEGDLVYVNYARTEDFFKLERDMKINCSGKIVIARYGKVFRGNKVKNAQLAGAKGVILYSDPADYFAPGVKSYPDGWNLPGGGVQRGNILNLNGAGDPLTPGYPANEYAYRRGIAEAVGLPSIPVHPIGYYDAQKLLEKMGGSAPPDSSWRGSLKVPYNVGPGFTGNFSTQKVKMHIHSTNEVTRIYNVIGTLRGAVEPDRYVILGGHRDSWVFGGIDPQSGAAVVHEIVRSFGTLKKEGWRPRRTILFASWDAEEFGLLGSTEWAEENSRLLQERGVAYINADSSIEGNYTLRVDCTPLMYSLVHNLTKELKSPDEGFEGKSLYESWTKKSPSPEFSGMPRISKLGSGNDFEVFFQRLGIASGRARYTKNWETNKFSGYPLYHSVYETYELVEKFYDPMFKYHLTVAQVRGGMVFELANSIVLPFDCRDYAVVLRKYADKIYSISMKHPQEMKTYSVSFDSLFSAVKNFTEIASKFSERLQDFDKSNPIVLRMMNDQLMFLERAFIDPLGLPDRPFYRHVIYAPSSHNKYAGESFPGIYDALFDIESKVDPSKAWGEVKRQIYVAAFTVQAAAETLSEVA

[5] = Drug uptake in iv dosed BALB/c athymic nude mouse kidney xenografted with human LNCaP cells treated with 68Ga-labeled compound measured after 1 hr by microPET imaging analysis; format: ADME, organism-based; conditions: in vivo; how it was run: as §1
[6] = molecular target: T1, Glutamate carboxypeptidase 2; assay: Binding affinity to PSMA in human LNCaP cells after 45 mins in presence of 68Ga-labeled PSMA-10 by gamma counting assay; format: cell-based
Target sequence in this assay (Q04609 whole entry): as the sequence (Q04609 whole entry, looked up) above

[7] = Drug uptake in iv dosed BALB/c athymic nude mouse tumor xenografted with human LNCaP cells treated with 68Ga-labeled compound measured after 1 hr by microPET imaging analysis; format: ADME, organism-based; conditions: in vivo; how it was run: as §1
[8] = Distribution coefficient, logD of the compound at pH 7.4 in n-octanol/0.1 M HEPES by shake flask method; format: physicochemical
How it was run: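 Radiolabelled compound shaken to equilibrium in n-octanol / 0.1 M HEPES pH 7.4. Aliquots of both phases gamma-counted and logD calculated from the phase ratio. Mean ± SD.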

[9] = molecular target: T1, Glutamate carboxypeptidase 2; assay: Inhibition of PSMA in human LNCaP cells assessed as cell surface binding per 10^6 cells using 177Lu-labeled compound after 45 mins by gamma counting analysis; format: cell-based; how it was run: as §2
Target sequence in this assay (Q04609 whole entry, looked up): as above

[10] = Ratio of drug uptake in tumor to muscle in iv dosed BALB/c athymic nude mouse xenografted with human LNCaP cells treated with 68Ga-labeled compound measured after 1 hr by microPET imaging analysis; format: ADME, organism-based; conditions: in vivo; how it was run: as §1
[11] = Binding affinity to human serum protein after 1 hr by gel filtration method; format: ADME

## O=C(O)CC[C@H](NC(=O)N[C@@H](CCCCNC(=O)[C@@H](Cc1ccc2ccccc2c1)NC(=O)[C@H]1CC[C@H](CNC(=O)CN2CCN(CC(=O)O)CCN(CC(=O)O)CCN(CC(=O)O)CC2)CC1)C(=O)O)C(=O)O
[1]
  Drug uptake: Active
[2]
  Retention_time: 2.56 min
[3]
  SUV: 0.27
[4]
  specific internalization (% of added activity per 10^6 cells): 7.18%
[5]
  SUV: 3.98
[6]
  Ki: 8.86 nM
[7]
  SUV: 0.69
[8]
  logD: -2.02
[9]
  specific cell surface binding (% of applied activity per 10^6 cells): 12.2%

## O=C(O)CC[C@H](NC(=O)N[C@@H](CCCCNC(=O)c1ccc(CNC(=O)CN2CCN(CC(=O)O)CCN(CC(=O)O)CCN(CC(=O)O)CC2)cc1)C(=O)O)C(=O)O
[1]
  Drug uptake: Active
[2]
  Retention_time: 1.56 min
[10]
  Ratio: 2.2
[3]
  SUV: 0.13
[4]
  specific internalization (% of added activity per 10^6 cells): 5.11%
[5]
  SUV: 2.68
[6]
  Ki: 1.97 nM
[7]
  SUV: 0.28
[8]
  logD: -1.99
[9]
  specific cell surface binding (% of applied activity per 10^6 cells): 8.54%

## O=C(O)CC[C@H](NC(=O)N[C@@H](CCCCNC(=O)[C@H](Cc1ccc2ccccc2c1)NC(=O)[C@H]1CC[C@H](CNC(=O)CN2CCN(CC(=O)O)CCN(CC(=O)O)CCN(CC(=O)O)CC2)CC1)C(=O)O)C(=O)O [VIPIVOTIDE TETRAXETAN]
[1]
  Drug uptake: Active
[2]
  Retention_time: 2.63 min
[3]
  SUV: 0.07
[4]
  specific internalization (% of added activity per 10^6 cells): 16.2%
[5]
  SUV: 2.87
[7]
  SUV: 0.59
[8]
  logD: -2
[9]
  specific cell surface binding (% of applied activity per 10^6 cells): 11.4%
[11]
  PB: Not Active

## O=C(O)CC[C@H](NC(=O)N[C@@H](CCCCNC(=O)[C@H](Cc1cccc2ccccc12)NC(=O)[C@H]1CC[C@H](CNC(=O)CN2CCN(CC(=O)O)CCN(CC(=O)O)CCN(CC(=O)O)CC2)CC1)C(=O)O)C(=O)O
[1]
  Drug uptake: Not Active
[2]
  Retention_time: 2.59 min
[10]
  Ratio: 3.6
[3]
  SUV: 0.08
[4]
  specific internalization (% of added activity per 10^6 cells): 0.9%
[5]
  SUV: 2.15
[6]
  Ki: 12.8 nM
[7]
  SUV: 0.29
[8]
  logD: -1.95
[9]
  specific cell surface binding (% of applied activity per 10^6 cells): 6.58%

## O=C(O)CCc1ccc(O)c(CN(CCN(CC(=O)O)Cc2cc(CCC(=O)NCCCCCC(=O)NCCCC[C@H](NC(=O)N[C@@H](CCC(=O)O)C(=O)O)C(=O)O)ccc2O)CC(=O)O)c1 [GOZETOTIDE]
[2]
  Retention_time: 1.69 min
[10]
  Ratio: 4.9
[4]
  specific internalization (% of added activity per 10^6 cells): 9.47%
[6]
  Ki: 12 nM
[8]
  logD: -1.71
[9]
  specific cell surface binding (% of applied activity per 10^6 cells): 10.6%

## O=C(O)CC[C@H](NC(=O)N[C@@H](CCCCNC(=O)c1ccc(CNC(=O)c2ccc(CNC(=O)CN3CCN(CC(=O)O)CCN(CC(=O)O)CCN(CC(=O)O)CC3)cc2)cc1)C(=O)O)C(=O)O
[1]
  Drug uptake: Active
[2]
  Retention_time: 1.78 min
[10]
  Ratio: 5.6
[3]
  SUV: 0.1
[4]
  specific internalization (% of added activity per 10^6 cells): 3.66%
[5]
  SUV: 3.16
[6]
  Ki: 7.51 nM
[7]
  SUV: 0.56
[8]
  logD: -1.94
[9]
  specific cell surface binding (% of applied activity per 10^6 cells): 14.3%

## O=C(O)CC[C@H](NC(=O)N[C@@H](CCCCNC(=O)[C@H](Cc1ccc2ccccc2c1)NC(=O)CN1CCN(CC(=O)O)CCN(CC(=O)O)CCN(CC(=O)O)CC1)C(=O)O)C(=O)O
[2]
  Retention_time: 2.71 min
[10]
  Ratio: 1.6
[3]
  SUV: 0.2
[4]
  specific internalization (% of added activity per 10^6 cells): 1.77%
[5]
  SUV: 4.79
[6]
  Ki: 28.6 nM
[7]
  SUV: 0.31
[8]
  logD: -2.03
[9]
  specific cell surface binding (% of applied activity per 10^6 cells): 1.68%

## O=C(O)CC[C@H](NC(=O)N[C@@H](CCCCNC(=O)[C@H](Cc1ccc(-c2ccccc2)cc1)NC(=O)CN1CCN(CC(=O)O)CCN(CC(=O)O)CCN(CC(=O)O)CC1)C(=O)O)C(=O)O
[1]
  Drug uptake: Active
[2]
  Retention_time: 2.59 min
[10]
  Ratio: 2.7
[3]
  SUV: 0.23
[4]
  specific internalization (% of added activity per 10^6 cells): 2.22%
[5]
  SUV: 6.57
[6]
  Ki: 0.5 nM
[7]
  SUV: 0.63
[8]
  logD: -1.98
[9]
  specific cell surface binding (% of applied activity per 10^6 cells): 4.93%

## O=C(O)CC[C@H](NC(=O)N[C@@H](CCCCNC(=O)c1ccc(CNC(=O)c2ccc(CNC(=O)c3ccc(CNC(=O)c4ccc(CNC(=O)CN5CCN(CC(=O)O)CCN(CC(=O)O)CCN(CC(=O)O)CC5)cc4)cc3)cc2)cc1)C(=O)O)C(=O)O
[1]
  Drug uptake: Active
[2]
  Retention_time: 2.44 min
[10]
  Ratio: 2.1
[3]
  SUV: 0.25
[4]
  specific internalization (% of added activity per 10^6 cells): 6.86%
[5]
  SUV: 2.21
[6]
  Ki: 6.19 nM
[7]
  SUV: 0.52
[8]
  logD: -2.12
[9]
  specific cell surface binding (% of applied activity per 10^6 cells): 25.2%

## O=C(O)CC[C@H](NC(=O)N[C@@H](CCCCNC(=O)c1ccc(CNC(=O)[C@H](Cc2ccc3ccccc3c2)NC(=O)[C@H]2CC[C@H](CNC(=O)CN3CCN(CC(=O)O)CCN(CC(=O)O)CCN(CC(=O)O)CC3)CC2)cc1)C(=O)O)C(=O)O
[2]
  Retention_time: 2.7 min
[10]
  Ratio: Not Determined(Unstable)
[3]
  SUV: Not Determined(Unstable)
[5]
  SUV: Not Determined(Unstable)
[7]
  SUV: Not Determined(Unstable)

## O=C(O)CC[C@H](NC(=O)N[C@@H](CCCCNC(=O)[C@H]1CC[C@H](CNC(=O)[C@H]2CC[C@H](CNC(=O)[C@H]3CC[C@H](CNC(=O)CN4CCN(CC(=O)O)CCN(CC(=O)O)CCN(CC(=O)O)CC4)CC3)CC2)CC1)C(=O)O)C(=O)O
[1]
  Drug uptake: Not Active
[2]
  Retention_time: 2.28 min
[10]
  Ratio: 0.9
[3]
  SUV: 0.21
[4]
  specific internalization (% of added activity per 10^6 cells): 0.03%
[5]
  SUV: 2.91
[6]
  Ki: 19.4 nM
[7]
  SUV: 0.18
[8]
  logD: -1.98
[9]
  specific cell surface binding (% of applied activity per 10^6 cells): 0.23%

## O=C(O)CC[C@H](NC(=O)N[C@@H](CCCCNC(=O)[C@H](Cc1ccc2ccccc2c1)NC(=O)CCCCCNC(=O)CN1CCN(CC(=O)O)CCN(CC(=O)O)CCN(CC(=O)O)CC1)C(=O)O)C(=O)O
[2]
  Retention_time: 2.58 min
[10]
  Ratio: 2
[3]
  SUV: 0.07
[4]
  specific internalization (% of added activity per 10^6 cells): 2.99%
[5]
  SUV: 2.26
[6]
  Ki: 6.31 nM
[7]
  SUV: 0.14
[8]
  logD: -1.88
[9]
  specific cell surface binding (% of applied activity per 10^6 cells): 9.07%

## O=C(O)CC[C@H](NC(=O)N[C@@H](CCCCNC(=O)[C@H]1CC[C@H](CNC(=O)[C@H](Cc2ccc3ccccc3c2)NC(=O)CN2CCN(CC(=O)O)CCN(CC(=O)O)CCN(CC(=O)O)CC2)CC1)C(=O)O)C(=O)O
[1]
  Drug uptake: Not Active
[2]
  Retention_time: 2.48 min
[10]
  Ratio: 3.5
[3]
  SUV: 0.11
[4]
  specific internalization (% of added activity per 10^6 cells): 0.13%
[5]
  SUV: 3.62
[6]
  Ki: 17.7 nM
[7]
  SUV: 0.39
[8]
  logD: -1.44
[9]
  specific cell surface binding (% of applied activity per 10^6 cells): 1.09%

## O=C(O)CC[C@H](NC(=O)N[C@@H](CCCCNC(=O)[C@H]1CC[C@H](CNC(=O)CN2CCN(CC(=O)O)CCN(CC(=O)O)CCN(CC(=O)O)CC2)CC1)C(=O)O)C(=O)O
[1]
  Drug uptake: Not Active
[2]
  Retention_time: 1.81 min
[10]
  Ratio: 1.5
[3]
  SUV: 0.15
[4]
  specific internalization (% of added activity per 10^6 cells): 1.24%
[5]
  SUV: 6.86
[6]
  Ki: 9.33 nM
[7]
  SUV: 0.23
[8]
  logD: -0.91
[9]
  specific cell surface binding (% of applied activity per 10^6 cells): 4.14%
